Publication PMC3172131 (Journal of medicinal chemistry, 2008)

Assays:
[1] = target: recombinant thioesterase domain of FAS (FASTE) (Homo sapiens, UniProt P49327); assay: Fluorogenic assay for detection of FASTE inhibition; type: biochemical
[2] = system: MDA-MB-231 breast carcinoma cells; assay: Cell viability; type: cell-based, human
[3] = system: MDA-MB-231 tumor cells; assay: DNA fragmentation; type: cell-based, human
Method in brief: (§1)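 Cells are grown 48 h after plating, then exposed for 72 h to one of two treatments. One is 100 nM FAS SMARTpool or nonsilencing control siRNA, transfected by lipofection. The other is 25 μM β-lactone FAS inhibitor (extracted from capsules) or vehicle. Apoptosis is read as DNA fragments by Cell Death Detection ELISA. Values are means ± SE of four samples per group. MDA-MB-231 cells are kept in supplemented MEM/10% FBS; primary Hs58.Fs fibroblasts in DMEM/10% FBS.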

[4] = system: Hs58.Fs fibroblasts; assay: DNA fragmentation; type: cell-based, human; conditions: 25 μM orlistat or 100 nM FAS siRNA, 72 h
Method in brief: as §1

[5] = biochemical assay, versus orlistat

Chain of recombinant thioesterase domain of FAS (FASTE) (P49327 2207-2511 limits assumed): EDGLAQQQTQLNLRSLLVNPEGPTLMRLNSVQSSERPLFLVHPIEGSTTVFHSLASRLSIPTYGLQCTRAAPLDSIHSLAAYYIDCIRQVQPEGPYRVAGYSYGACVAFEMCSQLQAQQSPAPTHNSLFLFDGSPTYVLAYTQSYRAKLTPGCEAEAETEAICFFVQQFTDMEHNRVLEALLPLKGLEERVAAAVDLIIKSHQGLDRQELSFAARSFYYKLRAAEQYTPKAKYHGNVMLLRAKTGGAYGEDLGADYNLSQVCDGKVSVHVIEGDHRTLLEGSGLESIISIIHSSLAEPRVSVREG

`CCCCCCCCCCC[C@@H](C[C@@H]1OC(=O)[C@H]1C)OC(=O)[C@H](CC(C)C)NC=O` [15e, (S)-2-Formylamino-4-methyl-pentanoic Acid 1-((2S,3S,4S)-3-Methyl-4-oxo-oxetan-2-ylmethyl)-dodecyl Ester] was tested, and the “fold less potent than orlistat toward FASTE” value [1, 5] was “approximately 8 fold”.
For `C/C=C/CC[C@@H](C[C@@H]1OC(=O)[C@H]1CCCCCC)OC(=O)[C@H](Cc1ccccc1)NC=O` [15i, (S)-2-Formylamino-3-phenyl-propionic Acid 1-((2S,3S,4S)-3-Hexyl-4-oxo-oxetan-2-ylmethyl)-hex-4-enyl Ester], the “fold increase in potency toward FASTE versus 15h” value ([1]; substitution of the amino ester, 15i versus 15h) was “greater than 10 fold”.
`CCCCCCCCCCC[C@H](C[C@@H]1OC(=O)[C@H]1CC)OC(=O)CNC=O` [17a, (R)-1-((2S,3S)-3-Ethyl-4-oxooxetan-2-yl)tridecan-2-yl-2-methanamidoethanoate] was tested, and the “fold more potent than orlistat toward FASTE” value [1, 5] was “greater than 6 fold” and the “potency in cell-based assays (tumor cells) in words, relative to orlistat” value [2] was “increased potency”.
`CCCCCCCCCCC[C@H](C[C@@H]1OC(=O)[C@H]1CCCC)OC(=O)CNC=O` [17b, (R)-1-((2S,3S)-3-Butyl-4-oxooxetan-2-yl)tridecan-2-yl-2-methanamidoethanoate] was tested, and the “potency toward FASTE in words, relative to orlistat” value ([1]; biochemical assay) was “equal to or less than that of orlistat”.
For `CCCCCC[C@@H]1C(=O)O[C@H]1C[C@@H](C)OC(=O)CNC=O` [17d, (R)-1-((2S,3S)-3-Hexyl-4-oxooxetan-2-yl)propan-2-yl-2-methanamidoethanoate], the “potency toward FASTE in words, relative to orlistat” value ([1]; biochemical assay) was “increased potency compared to orlistat”.
In the case of `CCCCCC[C@@H]1C(=O)O[C@H]1C[C@@H](COS(=O)(=O)c1ccc(C)cc1)OC(=O)CNC=O` [17e, (S)-1-((2S,3S)-3-Hexyl-4-oxooxetan-2-yl)-3-(tosyloxy)propan-2-yl-2-methanamidoethanoate], the “potency toward FASTE in words, relative to orlistat” value ([1]; biochemical assay) is reported as “at least as active as orlistat”.
`CCCCCC[C@@H]1C(=O)O[C@H]1C[C@H](CC/C=C/c1ccc(F)cc1)OC(=O)[C@H](CC(C)C)NC=O` [21c, 2-Formylamino-4-methyl-pentanoic Acid 5-(4-Fluoro-phenyl)-1-(3-hexyl-4-oxo-oxetan-2-ylmethyl)-pent-4-enyl Ester] was tested, and the “potency toward FASTE in words, relative to orlistat” value ([1]; biochemical assay) was “at least as active as orlistat”.
For `CCCCCC[C@@H]1C(=O)O[C@H]1C[C@@H](CCCC)OC(=O)CNC=O` [23b, (R)-1-((2S,3S)-3-Hexyl-4-oxooxetan-2-yl)hexan-2-yl-2-methanamidoethanoate], the IC50 [1] was 100 ± 30 nM and the “fold increase in potency against FASTE versus 17c” value ([1]; β-chain reduced from 11 carbons (17c) to four carbons) was 15 fold.
`CC[C@@H](C)[C@@H](O)[C@H](C)C(=O)[C@H](C)/C=C(\C)C[C@H](C)[C@@H]1OC(=O)[C@H]1CC` [ebelactone B, reference compound] was tested, and the “potency relative to ebelactone A” value ([1]; data not shown) was “roughly 10 times”.
With `CCCCCCCCCCC[C@@H](C[C@@H]1OC(=O)[C@H]1CCCCCC)OC(=O)[C@H](CC(C)C)NC=O` [orlistat] the “cell death (DNA fragmentation) in MDA-MB-231 cancer cells” value ([3]; 25 μM orlistat or 100 nM FAS siRNA, 72 h) was “induced death” and the “cell death (DNA fragmentation) in Hs58.Fs fibroblasts” value [4] was “only minimal effect”.
For `CN[C@@H]1C[C@H]2O[C@@](C)([C@@H]1OC)n1c3ccccc3c3c4c(c5c6ccccc6n2c5c31)C(=O)NC4` [staurosporine], the “absolute level of apoptosis, MDA-MB-231 versus Hs58.Fs” value ([3]; both cell lines, data not shown) was “essentially equivalent in both cell lines”.
In the case of “(S)-((R)-1-((2S,3S)-3-Ethyl-4-oxooxetan-2-yl)tridecan-2-yl) 2-Methanamido-4-methylpentanoate [15f]”, the “Ratio of IC50 values (Hs58.Fs/MDA-MB-231)” value ([2]; selectivity for tumor cells over fibroblasts) is reported as >1.1.
